What was measured:
Assay type in all cases: functional, organism-based
[1] = system: L1210; assay: Tested for the ratio of number of survivors / total number after 60 days at the dose of 5.0 mg/kg per injection against murine L1210 Pt-resistant leukemia in experiment 2; conditions: Mus musculus
Summary of the method: (§1)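 CD2F1 (Balb/c × DBA/2F1) mice, 18–22 g, randomized and inoculated IP with counted leukemia cells on day 0, then re-randomized. Three IP treatments, dissolved in 0.9% saline and dosed on average cage weight, with dose in mg/kg per injection across a full toxic-to-ineffective range. Median life span and %T/C were recorded. Survivors at 60 days were counted as cured and excluded from %T/C.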

[2] = system: Mus musculus; assay: Tested for the ratio of number of survivors / total number after 60 days at the dose of 5.0 mg/kg per injection against murine P388 Pt-resistant leukemia; summary of the method: as §1
[3] = system: L1210; assay: Tested for median life span against solid tumor L1210 Pt-resistant leukemia at 3.0 mg/kg per injection in experiment 1; conditions: Mus musculus
Summary of the method: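 CD2F1 mice weighing 18–22 g were inoculated IP with leukemia cells on day 0. Compounds in 0.9% saline were given IP in three injections, dosed by average cage weight, over a dose range from toxic to ineffective. Median life span was recorded, with cause of death assessed at necropsy and 60-day survivors counted as cured.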

[4] = system: L1210; assay: Tested for the ratio of number of survivors / total number after 60 days at the dose of 1.5 mg/kg per injection against murine leukemia L1210 experiment 1; conditions: Mus musculus; summary of the method: as §1

CISPLATIN
Survivors [1]: 0 | Survivors [2]: 0

[Pt(cis-1,4-dach)CL2]
MLS [3]: 17 days | 60-day survivors [4]: 0

— ChEMBL document CHEMBL1127616, “Synthesis, structural characterization, and antitumor properties of a novel class of large-ring platinum(II) chelate complexes incorporating the cis-1,4-diaminocyclohexane ligand in a unique locked boat conformation” (J Med Chem, 1994)
